An excerpt weighted towards active compounds, which were near 3.3% of everything screened.
Cl transport mod: KCC2 cotransporter modulators, thallium flux, primary screen, cell-based, HEK293 KCC2, FluoZin-2 fluorescence, MLSMR; B-score of Tl+ flux slope (higher = more flux/activation; lower = inhibition) at 10 µM; hit rate 2.2% among 190,000; KCC2 cells, thallium flux FluoZin-2 fluorescence;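 active = thallium flux slope and its plate-corrected score both differing from the plate sample mean at a set confidence after two filtering rounds, in either direction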;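 also: slope of fluorescence scaled to starting intensity during 10 to 20 s after thallium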
ABCB1 block: ABCB1 efflux pump inhibitors, primary screen, cell-based, multiplex, flow cytometry, ABCG2 counter-screen. CCRF-Adr cells, JC-1 efflux. inhibition, % at 6.6 µM. hit rate 0.067% among 190,000. AID 1326, 2008; in the data active = inhibition above about 40%;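 also: 0% = vehicle and 100% = reference inhibitor; higher value means more JC-1 retained so stronger ABCB1 efflux block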
ABCG2 block: ABCG2 efflux pump inhibitors, primary screen, multiplex with ABCB1, IgMXP3 cells, flow cytometry; Broad substrate specificity ATP-binding cassette transporter ABCG2 (Homo sapiens), Q9UNQ0; AID 1325, 2008; hit rate 0.1% among 190,000; JC-1 efflux; inhibition, % at 6.6 µM;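 active = inhibition above 80%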;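 also: 0% = DMSO and 100% = nicardipine control wells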
Target sequence (Q9UNQ0 whole entry, looked up): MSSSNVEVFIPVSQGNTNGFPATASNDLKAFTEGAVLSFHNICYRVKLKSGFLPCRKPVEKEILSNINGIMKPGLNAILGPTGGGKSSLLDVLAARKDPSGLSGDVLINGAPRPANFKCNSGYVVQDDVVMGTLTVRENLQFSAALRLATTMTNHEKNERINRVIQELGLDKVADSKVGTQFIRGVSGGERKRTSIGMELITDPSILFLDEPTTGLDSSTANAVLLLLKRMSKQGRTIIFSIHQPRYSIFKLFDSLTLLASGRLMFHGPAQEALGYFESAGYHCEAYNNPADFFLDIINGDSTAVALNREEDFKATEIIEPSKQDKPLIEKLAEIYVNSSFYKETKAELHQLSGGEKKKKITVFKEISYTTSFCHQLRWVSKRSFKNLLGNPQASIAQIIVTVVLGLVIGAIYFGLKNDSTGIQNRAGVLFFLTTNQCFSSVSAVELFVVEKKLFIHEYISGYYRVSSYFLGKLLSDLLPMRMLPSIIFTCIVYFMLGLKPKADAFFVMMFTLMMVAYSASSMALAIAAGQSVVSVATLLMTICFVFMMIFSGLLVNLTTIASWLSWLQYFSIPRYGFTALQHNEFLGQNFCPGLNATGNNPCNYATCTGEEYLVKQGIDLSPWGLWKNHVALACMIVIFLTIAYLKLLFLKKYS
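Measure – % inhibition of efflux relative to nicardipine and DMSO · Test system – ABCG2 IgMXP3 and barcoded ABCB1 CCRF-Adr cell mix · Control set – nicardipine as high control, DMSO as low control · Compound – one concentration, 6.6 µM final · Signal – flow cytometry of retained JC-1 fluorescence · Timing – 10 min exposure at 25 °C with rotation, no wash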
ROMK primary: ROMK potassium channel modulators, primary screen, cell-based, thallium flux, MLSMR library | ATP-sensitive inward rectifier potassium channel 1 (Homo sapiens), P48048 | Tet-inducible ROMK, thallium flux fluorescence; actives lie on both sides | B-score at 10 µM | hit rate 2% among 130,000;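 active = signal ratio slope over the read window, or its plate-corrected B-score, at least 3 SD from the plate mean, either direction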;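 also: B-score of the F/F0 ratio slope over 7 to 12 s after thallium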
PMI activator: activators of human PMI, primary screen, biochemical, fluorescence intensity, near-Km mannose 6-phosphate. purified human PMI, coupled resazurin fluorescence, 20 min; hits give high values; 1 = vehicle control, 0 substrate-free wells. activation factor at 20 µM. hit rate 0.005% among 190,000;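 active = activation factor of 2 or more at 20 µM, relative to plate controls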
PMI act hi M6P: human PMI activators, high substrate, primary screen, biochemical, fluorescence intensity, near-saturating mannose 6-phosphate | Mannose-6-phosphate isomerase (Homo sapiens), P34949 | coupled PMI enzyme assay, resazurin fluorescence, 20 min; hits give high values; 1 = untreated enzyme, 0 = substrate-free blank | activation factor at 20 µM | hit rate 0.34% among 190,000 | AID 1216, 2008;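 active = activation factor of 2 or more at 20 µM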
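Test system: Human PMI in coupled enzyme assay | Input: 15 ng/mL PMI | Medium: HEPES-buffered pH 7.4 with magnesium and detergent | Compound: One concentration, 20 µM, in 1% DMSO | Incubation: Enzyme reaction with compound 20 min at room temperature | Detection: Diaphorase-driven resazurin-to-resorufin fluorescence, excitation 544, emission 590 nm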
ABCB1 confirm: ABCB1 efflux pump inhibitors, confirmation, cell-based, single point, ABCG2 counter-screen | shares compounds with ABCG2 block | CCRF-Adr cells, JC-1 efflux, flow cytometry | inhibition, % at 6.6 µM | hit rate 7% among 270 | AID 1451, 2008;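 active = inhibition of pump activity above 50%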;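 also: 0% = DMSO and 100% = nicardipine full pump inhibition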
ABCG2 confirm: ABCG2 efflux pump inhibitors, confirmation, single point, IgMXP3 cells, ABCB1 counter-screen paired. shares compounds with ABCG2 block. AID 1453, 2008. hit rate 6% among 270. JC-1 efflux, flow cytometry. inhibition, % at 6.6 µM;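 active = inhibition above 50%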;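 also: 0% = DMSO wells and 100% = nicardipine pump inhibitor wells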
IgMXP3 fluor: compound autofluorescence in ABCG2-expressing IgMXP3 cells, confirmation, artefact control for ABC transporter inhibitor project, cell-based, 488/530 nm, flow cytometry; shares compounds with ABCG2 block; compound autofluorescence 488/530 nm; hits give high values; fluorescence at 6.6 µM; hit rate 30% among 270;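 active = fluorescence in ABCG2-expressing cells above the plate's control-well mean plus 3 SD, cut at about 15 in these data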;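 also: median cell fluorescence with compound minus that of DMSO-treated control cells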
CCRF autofluor: compound autofluorescence in ABCB1-expressing CCRF-Adr cells, confirmation, artefact control for ABC transporter inhibitor project, cell-based, 488/530 nm, flow cytometry | shares compounds with ABCG2 block | compound autofluorescence 488/530 nm; hits give high values | fluorescence at 6.6 µM | hit rate 30% among 270 | AID 1483, 2009;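 active = fluorescence beyond the plate control mean plus 3 SD, with a fluorescence-to-maximum score over 2, cut at about 25 in these data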
Starred values were filed as active, the others as inactive; . = no result shown.

SMILES	Cl transport mod	ABCB1 block	ABCG2 block	ROMK primary	PMI activator	PMI act hi M6P	ABCB1 confirm	ABCG2 confirm	IgMXP3 fluor	CCRF autofluor
COc1ccc(S(=O)(=O)N/N=c2\oc3c(OC)cccc3cc2S(=O)(=O)c2ccc(C)cc2)cc1OC	-0.963	5.3	-0.8	-1.74	0.9	0.9	.	.	.	.
O=C(Cc1n[nH]c(=O)c2ccccc12)NC(c1ccccc1)c1ccccc1	0.594	.	.	.	.	.	.	.	.	.
Cc1ccc(N=Cc2c(O)n(-c3nccs3)c(=O)c3ccccc23)cc1	1.4	41.3*	73.4	.	0.9	1	4.6	36.8	-0.29	8.76
Cc1c(C(=O)NCc2ccc3c(c2)cc(C)n3C)cccc1[N+](=O)[O-]	0.556	0.2	5.0	1.05	0.9	0.8	.	.	.	.
Cc1cccc(N=Cc2c(O)cc(C)oc2=O)c1	0.153	0.8	7.2	0.579	1.1	1	.	.	.	.
S=C(N/N=C/c1ccc(Cl)cc1)N1CCOCC1	40.6*	0.3	2.8	1.82	1	1.1	.	.	.	.
CN(C)S(=O)(=O)c1cccc(NC(=S)Nc2ccc(Cl)cc2Cl)c1	5.45*	0.0	0.0	0.638	1	1.1	.	.	.	.
COc1cccc(/C=C(/C(=O)OCC(=O)NC2CCCC(C)C2C)c2ccccc2)c1 (centres undefined)	-1.76	9.1	78.8	-0.653	0.9	0.9	4.5	23.3	-1.44	-4.04
CCOC(=O)N1CCN(S(=O)(=O)c2ccc(C)c(C)c2)CC1	.	0.2	-0.1	-0.0244	1	1	.	.	.	.
CCOn1c(=O)c(-c2cccs2)[n+]([O-])c2ccccc21	3.78*	1.2	4.9	.	0.9	0.9	.	.	.	.
CC1=NN(c2ccc([N+](=O)[O-])cc2)C(=O)/C1=C\N(C)C	0.0106	6.2	80.4	0.544	0.9	1	9.9	38.4	-0.09	-0.59
Cc1cc(C)c(S(=O)(=O)c2ccc(Cl)cc2C)c(Cl)n1	-1.2	0.3	1.0	-0.322	0.9	0.9	.	.	.	.
O=C(O)CSc1ccnc2cc(Cl)ccc12	0.893	.	.	-0.0787	.	.	.	.	.	.
CCC(C)NC(=O)c1nc2c(nnn2Cc2ccccc2Cl)c(=O)[nH]1 (centres undefined)	-3.13	0.6	5.6	-0.0267	1	1.1	.	.	.	.
COc1ccccc1-c1cc(C(F)(F)F)nc(S(=O)(=O)CCCC(=O)O)n1	.	0.7	2.8	0.0109	1.1	1.2	.	.	.	.

High-throughput results from PubChem.
